Sampled rows, rich in hits. Any-hit rate of the full collection: about 3.4%.
MEKK2 mut-MEK5: MEK5 binding signal on mutant MEKK2 PB1, primary screen, biochemical, multiplex bead flow cytometry, Alexa488-MEK5; Alexa488-MEK5 binding to MEKK2 mutant; 290,000 tested, 0.35% active; percent response, % at 10 µM; in the data active = percent response above about 24%, passing the limit was not always enough
IMP-1 inhibitor: IMP-1 metallo-beta-lactamase inhibitors, primary screen, biochemical, epi-absorbance readout, Pseudomonas aeruginosa enzyme. AID 1556, 2009. 290,000 tested, 0.45% active. metallo-beta-lactamase IMP-1 (Pseudomonas aeruginosa). purified IMP-1, nitrocefin hydrolysis, epi-absorbance fluorescence. inhibition, % at 5.6 µM;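 active = inhibition above the mean plus 3 SD of all compounds in the same screening run, cut at about 4.5% in these data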;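 note: 0% = IMP-1 with DMSO and 100% = DMSO wells lacking enzyme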
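System: Purified IMP-1 | Read-out basis: Percent enzyme inhibition | Controls: IMP-1 with DMSO as 0%, enzyme-free DMSO as 100% | Replicates: One well per compound | Doses: 5.6 µM nominal single concentration | Detection: Epi-absorbance fluorescence, 480 nm excitation, 530 nm emission | Incubation: 25 °C, 15 min preincubation, 25 min reaction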
MEKK3 PB1 HTS: modulators of MEKK3-MEK5 PB1 binding, primary screen, biochemical, wildtype MEKK3, multiplex bead flow cytometry, Alexa488-MEK5; Mitogen-activated protein kinase kinase kinase 3 (Homo sapiens), Q99759; bead-based flow cytometry, Alexa488-MEK5 binding to MEKK3; actives lie on both sides; 0 = blocked by unlabeled MEK5, 100 = vehicle; binding response (% of control), % at 10 µM; 290,000 tested, 1.4% active;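 active = binding response more than 3 SD above or below the average of its plate-row segment, actives on both sides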;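 note: Alexa488 bead fluorescence after subtracting the streptavidin-only scavenger bead signal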
Target sequence (Q99759 whole entry, looked up): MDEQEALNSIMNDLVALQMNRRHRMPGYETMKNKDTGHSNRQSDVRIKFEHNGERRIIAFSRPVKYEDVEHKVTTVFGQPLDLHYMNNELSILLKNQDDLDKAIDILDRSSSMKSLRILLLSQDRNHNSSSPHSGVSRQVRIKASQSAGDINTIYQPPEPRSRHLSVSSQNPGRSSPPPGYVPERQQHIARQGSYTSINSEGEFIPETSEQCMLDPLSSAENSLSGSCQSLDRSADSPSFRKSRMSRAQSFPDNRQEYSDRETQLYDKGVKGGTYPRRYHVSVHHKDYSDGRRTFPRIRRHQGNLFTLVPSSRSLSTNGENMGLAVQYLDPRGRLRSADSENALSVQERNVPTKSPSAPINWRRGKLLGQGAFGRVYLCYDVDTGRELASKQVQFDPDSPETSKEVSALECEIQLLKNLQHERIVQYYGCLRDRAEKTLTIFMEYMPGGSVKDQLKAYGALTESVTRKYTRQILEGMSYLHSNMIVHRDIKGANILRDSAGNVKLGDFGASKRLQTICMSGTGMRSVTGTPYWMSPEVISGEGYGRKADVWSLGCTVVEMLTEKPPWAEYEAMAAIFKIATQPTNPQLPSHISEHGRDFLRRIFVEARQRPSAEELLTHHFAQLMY
VIM-2 inh: VIM-2 metallo-beta-lactamase inhibitors, primary screen, biochemical, epi-absorbance readout, Pseudomonas aeruginosa enzyme; 290,000 tested, 0.89% active; inhibition, % at 5.6 µM; purified VIM-2, nitrocefin hydrolysis, epi-absorbance fluorescence;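 active = inhibition above the mean of all tested compounds plus 3 SD, cutoff set per screening run, cut at about 7.5% in these data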;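 note: red hydrolysis product quenches plate fluorescence so inhibitors raise well fluorescence; 0% = enzyme with DMSO and 100% = DMSO without enzyme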
MEKK2wt PB1 HTS: modulators of MEK5 binding to wildtype MEKK2, primary screen, biochemical, multiplex bead flow cytometry, Alexa488-MEK5; Mitogen-activated protein kinase kinase kinase 2 (Homo sapiens), Q9Y2U5; Alexa488-MEK5 binding to MEKK2 WT; actives lie on both sides; binding response (% of control), % at 10 µM; 290,000 tested, 1.1% active; in the data active = binding response below about 67% or above about 130%
Active calls of the source: *; . = not tested or not shown; [ ] = dose if it differs, or a comment.

SMILES | MEKK2 mut-MEK5 | IMP-1 inhibitor | MEKK3 PB1 HTS | VIM-2 inh | MEKK2wt PB1 HTS
CCOC(=O)C1CCCN(C(=O)/C(=C/c2ccco2)NC(=O)c2ccccc2)C1 (stereo not drawn) | -5 | 5.2* | 98 | 1 | 92
Cc1ccc(C(=O)N/C(=C\c2ccco2)C(=O)NCCCn2ccnc2)cc1C | -5 | 9.7* | 96 | 3 | 98
Cc1ccc(S(=O)(=O)CCc2ccncc2)cc1 | -2 | 0 | 98 | 2 | 98
CC(C)(C)NC(=O)CSc1ccc(C(C)(C)C)cc1 | 3 | -3 | 97 | -2 | 100
N/C(=N\OC(=O)c1ccccc1Br)c1ccc([N+](=O)[O-])cc1 | 12 | 12* | 105 | -2 | 110
C=CCn1c(-c2sccc2C)n[nH]c1=S | -2 | -4 | 104 | 8.8* | 101
O=C(CN1C(=O)S/C(=C\c2ccc(-c3cc(C(=O)O)ccc3Cl)o2)C1=O)Nc1ccc2c(c1)OCO2 | -3 | 17* | 96 | -2 | 96
Cc1ccc(C(C)C)c(OCc2nn(CC(=O)c3ccc(Cl)cc3)c3[n+]2CCCCC3)c1 | 18 | 0 | 91 | 0 | 192*
COc1cc(OC)cc(C(=O)NCc2n[nH]c(=S)n2-c2ccccc2)c1 | -2 | 0 | 98 | 1 | 96
CC(=NCCCn1ccnc1)C1=C(O)c2ccccc2C1=O | 1 | -4 | 91 | 12* | 96
CC(=O)OCCCNc1cc(Sc2ccc(C)cc2)c2nonc2c1[N+](=O)[O-] | 1 | -3 | 130* | -4 | 105
CCN1CCN(C(=O)c2cc3c(-c4ccc(Cl)cc4)nn(C)c3s2)CC1 | 5 | 0 | 101 | 11* | 113
Cc1nn(-c2ccccc2)c(N)c1-c1ccccc1 | -9 | -4 | 109 | -3 | 106
N#C/C(=C\c1sc(N2CCOCC2)nc1-c1ccccc1)C(=O)Nc1cccc2ccccc12 | 5 | -3 | 135* | -2 | 92
N#CC1=C(N)Oc2c(ccc3ccccc23)C1c1cccs1 (stereo not drawn) | 1 | -3 | 101 | -1 | 97
N/C(=N\OC(=O)c1ccccc1Br)c1cccc([N+](=O)[O-])c1 | 0 | 2 | 101 | -3 | 102
Cc1ccc(OCCn2nnc3ccccc32)cc1C | 2 | 0 | 103 | -2 | 103
O=C1c2cccnc2C(=O)N1Cc1ccc(S(=O)(=O)N2CCN(c3ccc(Cl)cc3)CC2)cc1 | -2 | 2 | 102 | 8.5* | 100
CCOc1ccc2c(c1)sc1nc(C(=O)OC)cc(=O)n12 | -1 | -1 | 104 | 3 | 103
O=C(NCCCn1ccnc1)c1cc(-c2ccncc2)nc2ccccc12 | -8 | -1 | 99 | 11* | 97
CC(NCc1cccc(OCc2ccccc2)c1)C(O)c1ccccc1 (stereo not drawn) | 12 | -1 | 100 | -2 | 119
C/C(=N\NC(=O)c1ccccc1)c1ccccc1Br | -1 | -2 | 99 | -1 | 99
C=CCN(C(=O)c1csnn1)C(C(=O)NC1CCCC1)c1c(F)cccc1Cl (stereo not drawn) | 14 | -3 | 105 | -2 | 153*
CCn1ncc(/C=N\NC(=O)COc2ccccc2)c1C | -3 | -6 | 91 | -6 | 90
CCS(=O)(=O)Nc1cccc(C2=NN(S(C)(=O)=O)C(c3cccs3)C2)c1 (stereo not drawn) | . | -5 | 12*[inhibitor] | -2 | .
SMILES | MEKK2 mut-MEK5 | IMP-1 inhibitor | MEKK3 PB1 HTS | VIM-2 inh | MEKK2wt PB1 HTS
CCOC(=O)C1CCN(C(=S)Nc2ccc(C)cc2)CC1 | 1 | -3 | 104 | -3 | 98
C=CCNC(=O)[C@@H]1CSC2c3ccc(OC)c(OC)c3C(=O)N21 (stereo partly drawn) | 13 | -6 | 105 | 0 | 106
CC(SCc1ccccc1)C(=O)Nc1ccccc1Br (stereo not drawn) | -1 | 1 | 105 | 2 | 104
O=S1(=O)CC(O)C(Nc2ccccc2)C1 (stereo not drawn) | 1 | -4 | 99 | -2 | 102
COc1cccc2sc(N(CCCN(C)C)C(=O)c3ccc(S(=O)(=O)N4CCc5ccccc5C4)cc3)nc12 | 38* | -2 | 107 | -3 | 192*
CCS(=O)(=O)Nc1ccc(C2=NN(S(=O)(=O)CC)C(c3cccs3)C2)cc1 (stereo not drawn) | -32 | -2 | 7.0*[inhibitor] | 0 | .
CCS(=O)(=O)N1N=C(c2cccc(NS(C)(=O)=O)c2)CC1c1cccs1 (stereo not drawn) | 24* | 2 | 13*[inhibitor] | -2 | .
